Results as given in ChEMBL document CHEMBL1146282, “Novel beta-lactam derivatives: potent and selective inhibitors of the chymotrypsin-like activity of the human 20S proteasome” (Bioorg Med Chem Lett, 2007).
Calls of active or inactive are those of the source. The rule behind the calls is not given here.

Assays:
[1] = Inhibition of chymotrypsin-like activity of human 20S proteasome
Procedure, shortened: (§1)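 Human 20S proteasome purified in-house from blood, assayed in vitro with fluorogenic AMC peptides: Suc-Leu-Leu-Val-Tyr-AMC (chymotrypsin-like), Boc-Leu-Arg-Arg-AMC (trypsin-like), Z-Leu-Leu-Glu-AMC (post-glutamyl-peptide hydrolytic-like). Hydrolysis followed by fluorescence rise (ex 355/em 460 nm). IC50 taken from initial linear rates, as inhibitor concentration halving the proteasome-catalysed hydrolysis rate.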

Homo sapiens [2] = organism: Homo sapiens; assay: Inhibition of chymotrypsin at 25 uM
Homo sapiens [3] = organism: Homo sapiens; assay: Inhibition of calpain at 25 uM
MDA-MB-435 = assay: Antiproliferative activity against human MDA-MB-435 cells by MTT assay; type: functional, cell-based
Procedure, shortened: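 MDA-MB-435 human breast carcinoma cells grown in MEM with 10% FCS, penicillin/streptomycin, 4 mM L-glutamine, 1 mM sodium pyruvate, non-essential amino acids and 20 mM Hepes. Compound exposure for 24, 48 or 72 h. Proliferation read by MTT-based CellTiter96 assay.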

Homo sapiens [4] = organism: Homo sapiens; assay: Inhibition of thrombin at 25 uM
Homo sapiens [5] = organism: Homo sapiens; assay: Selectivity for chymotrypsin-like activity of human 20S proteasome over post-glutamyl-peptide hydrolytic activity of human 20S proteasome
[6] = Inhibition of post-glutamyl-peptide hydrolytic activity of human 20S proteasome; procedure, shortened: as §1
Homo sapiens [7] = organism: Homo sapiens; assay: Selectivity for chymotrypsin-like activity of human 20S proteasome over trypsin-like activity of human 20S proteasome
[8] = Inhibition of trypsin-like activity of human 20S proteasome; procedure, shortened: as §1

**Q.** For `COc1ccc(C[C@H](NC(=O)Cc2cccc(Oc3ccccc3)c2)C(=O)N[C@@H](C(=O)N[C@@]2(Cc3ccccc3)CNC2=O)C(C)(C)C)c(OC)c1OC`, which IC50 [1] is on record?
**A.** 4 nM

**Q.** Which IC50 [1] does the source give for `CC(C)C[C@]1(NC(=O)[C@@H](NC(=O)[C@H](Cc2ccccc2)NC(=O)Cc2cccc(Oc3ccccc3)c2)C(C)C)CNC1=O` here?
**A.** 38000 nM

**Q.** Which IC50 [1] does the source give for `COc1ccc(C[C@H](NC(=O)Cc2cccc(Oc3ccccc3)c2)C(=O)N[C@H](C(=O)N[C@@]2(Cc3ccccc3)CNC2=O)C(C)C)c(OC)c1OC` here?
**A.** 170 nM

**Q.** Which IC50 [1] does the source give for `COc1ccc(C[C@H](NC(=O)OCc2ccccc2)C(=O)N[C@H](C(=O)N[C@]2(Cc3ccccc3)CNC2=O)C(C)C)c(OC)c1OC` here?
**A.** 5 nM

**Q.** What does the source list for `COc1ccc(C[C@H](NC(=O)Cc2cccc(Oc3ccccc3)c2)C(=O)N[C@H](C(=O)N[C@]2(CC(C)C)CNC2=O)C(C)C)c(OC)c1OC`?
**A.** Activity (Homo sapiens [2]): inactive; Activity (Homo sapiens [3]): inactive; IC50 (MDA-MB-435): 34 nM; Activity (Homo sapiens [4]): inactive; Ratio (Homo sapiens [5]): > 350; IC50 [6]: > 100000 nM; Ratio (Homo sapiens [7]): 350; IC50 [1]: 2.5 nM; IC50 [8]: 1100 nM

**Q.** With `COc1ccc(C[C@H](NC(=O)OCc2ccccc2)C(=O)N[C@H](C(=O)N[C@@]2(Cc3ccccc3)CNC2=O)C(C)C)c(OC)c1OC` as the compound, how does the IC50 [1] read?
**A.** 1400 nM

**Q.** Which Activity (Homo sapiens [2]) does the source give for `COc1ccc(C[C@H](NC(=O)Cc2cccc(Oc3ccccc3)c2)C(=O)N[C@H](C(=O)N[C@]2(Cc3ccccc3)CNC2=O)C(C)C)c(OC)c1OC` here?
**A.** inactive

**Q.** And the Activity (Homo sapiens [3])?
**A.** inactive

**Q.** And the IC50 (MDA-MB-435)?
**A.** 32 nM

**Q.** And the Activity (Homo sapiens [4])?
**A.** inactive

**Q.** And the Ratio (Homo sapiens [5])?
**A.** > 350

**Q.** What about the IC50 [6] of the same compound?
**A.** > 20000 nM

**Q.** What about the Ratio (Homo sapiens [7]) of the same compound?
**A.** 350

**Q.** And the IC50 [1]?
**A.** 1.4 nM

**Q.** What about the IC50 [8] of the same compound?
**A.** 19000 nM

**Q.** With `COc1ccc(C[C@H](NC(=O)Cc2cccc(Oc3ccccc3)c2)C(=O)N[C@H](C(=O)N[C@@]2(CC(C)C)CNC2=O)C(C)C)c(OC)c1OC` as the compound, how does the IC50 [1] read?
**A.** 1300 nM

**Q.** With `COc1ccc(C[C@H](NC(=O)Cc2cccc(Oc3ccccc3)c2)C(=O)N[C@H](C(=O)N[C@@]2(Cc3ccccc3)CNC2=O)C(C)(C)C)c(OC)c1OC` as the compound, how does the IC50 [1] read?
**A.** 280 nM

**Q.** With `CC(C)C[C@@]1(NC(=O)[C@@H](NC(=O)[C@H](Cc2ccccc2)NC(=O)Cc2cccc(Oc3ccccc3)c2)C(C)C)CNC1=O` as the compound, how does the Activity (Homo sapiens [2]) read?
**A.** inactive

**Q.** What about the Activity (Homo sapiens [3]) of the same compound?
**A.** inactive

**Q.** What about the IC50 (MDA-MB-435) of the same compound?
**A.** 1200 nM

**Q.** What about the Activity (Homo sapiens [4]) of the same compound?
**A.** inactive

**Q.** And the Ratio (Homo sapiens [5])?
**A.** > 350

**Q.** What about the IC50 [6] of the same compound?
**A.** > 20000 nM

**Q.** What about the Ratio (Homo sapiens [7]) of the same compound?
**A.** 350

**Q.** And the IC50 [1]?
**A.** 20 nM
